Columns and labels:
[1] = test system: woodchuck hepatitis virus (WHV); assay: Efficacy study in WHV-positive woodchucks; assay type: in vivo
How it was run: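 Adult chronically WHV-infected woodchucks of both sexes (serum WHV DNA, WHsAg and WHeAg positive; anti-WHs and anti-WHe negative) stratified into four groups, n = 5. Daily oral nucleoside analogue (0.1 mg/kg/day) or PBS vehicle in diet for 4 weeks. Then 12 weeks adding weekly oral TLR7 agonist (5.0–30.0 mg/kg/week) or carboxymethyl cellulose/tween-80 vehicle. Then 4 weeks daily drug only, followed to week 36. Serum WHsAg and anti-WHs by enzyme immunoassay. WHeAg and anti-WHe by cross-reactive ELISA OD.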

[2] = mice; cited from earlier work
[3] = test system: OAS1 transcript in blood; conditions: woodchuck model; cited from earlier work
[4] = test system: serum IP-10, IL-6, TNF-α; assay: Mouse PD study: serum cytokines after single oral dose; assay type: in vivo, C57BL/6 mice; conditions: serum at 3 hours
How it was run: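 Female C57BL/6 mice, 7-8 weeks old, given a single oral dose of test compound at 0.3, 3, 30 or 300 mg/kg. Bled at 3 hours. Serum IP-10, IL-6 and TNF-α quantified as pg/mL, reported as mean ± SD.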

[5] = cited from earlier work
[6] = cited from earlier work; remark: listed apart in the source

| Compound | woodchucks with recrudescence of WHV replication after drug withdrawal ([1]; Group 1) | animals with undetectable serum WHeAg during the study ([1]; Group 1, n = 5) | animals with undetectable serum WHsAg during the study ([1]; Group 1, n = 5) | elicitation of anti-WHs antibodies ([1]; monotherapy (Groups 1 and 2)) | volume of distribution [2] | fold change in blood OAS1 [3] [fold] | serum IL-6 level relative to APR002 ([4]; high oral doses) [fold] | serum TNF-α level relative to APR002 ([4]; high oral doses) [fold] | slope of serum IP-10 dose response ([4]; single oral dose 0.3-300 mg/kg) | clearance in human liver microsomes [5] | clearance in mouse liver microsomes [6] |
| --- | --- | --- | --- | --- | --- | --- | --- | --- | --- | --- | --- |
| C=C1[C@H](CO)[C@@H](O)C[C@@H]1n1cnc2c(=O)[nH]c(N)nc21 [ETV, entecavir] | all five | five | four | did not occur in any animal |  |  |  |  |  |  |  |
| CCCCOc1nc(N)c2c(n1)N(Cc1cccc(CN3CCCC3)c1)CC(=O)N2 [GS-9620] |  |  |  |  | high volume of distribution | 5 | > 6 | > 4 | 2.8 | fast clearance | fast clearance |

— article PMC6771164 (Hepatology Communications, 2019)
